The nature of data set [1]: Population pharmacokinetic. The class given is in vivo, human. The conditions noted are these: SOLNC 0.8 and 2 mg/mL (phase III studies and commercial formulations). Put shortly: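 Pooled plasma data from 159 children with achondroplasia on daily subcutaneous vosoritide (2.5–30 µg/kg) across three phase II and two phase III trials. Samples were assayed by validated ELISA or electrochemiluminescence, and mostly pre-dose points were excluded. The fit was a one-compartment model with change-point first-order absorption (Ka1/Ka2) and first-order elimination, using log-transform-both-sides and SAEM/importance sampling. Covariates were added stepwise (p<0.01) with backward elimination, against a reference weight of 20 kg.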

Data set [2] concerns children with achondroplasia. The conditions noted are these: 15 µg/kg per day, 1-year period, analysis of covariance; cited from earlier work.

Here are results for one compound from article PMC11106139 (Clinical Pharmacokinetics, 2024).

On to `CC[C@H](C)[C@@H]1NC(=O)[C@H](CCCNC(=N)N)NC(=O)[C@H](CC(=O)O)NC(=O)[C@H](CC(C)C)NC(=O)[C@H](CCCCN)NC(=O)[C@H](CC(C)C)NC(=O)CNC(=O)[C@H](Cc2ccccc2)NC(=O)[C@@H](NC(=O)CNC(=O)[C@H](CCCCN)NC(=O)[C@H](CO)NC(=O)[C@H](CC(C)C)NC(=O)CNC(=O)[C@H](CCCCN)NC(=O)[C@H](CCCCN)NC(=O)[C@H](CC(N)=O)NC(=O)[C@H](C)NC(=O)CNC(=O)[C@H](CCCCN)NC(=O)[C@H](Cc2ccc(O)cc2)NC(=O)[C@H](CCCCN)NC(=O)[C@H](CCCNC(=N)N)NC(=O)[C@H](C)NC(=O)[C@H](CC(N)=O)NC(=O)[C@@H]2CCCN2C(=O)[C@H](Cc2c[nH]cn2)NC(=O)[C@H](CCC(=O)O)NC(=O)[C@H](CCC(N)=O)NC(=O)CNC(=O)[C@@H]2CCCN2)CSSC[C@@H](C(=O)O)NC(=O)CNC(=O)[C@H](CC(C)C)NC(=O)CNC(=O)[C@H](CO)NC(=O)[C@H](CCSC)NC(=O)[C@H](CO)NC(=O)CNC1=O` [vosoritide], for which the “effect of dosing solution concentration on relative bioavailability (F)” value in data set [1] is on record as “did not have any effect on F”. For the same compound, the “increase in annualized growth velocity (least squares mean change from baseline) compared with placebo” value in data set [2] was 1.57 cm/year.
